Measured values: ChEMBL document CHEMBL1821591, “Cytotoxic bipyridines from the marine-derived actinomycete Actinoalloteichus cyanogriseus WH1-2216-6” (J Nat Prod, 2011)
Converted amounts (≈) assume the structure as drawn.

Key:
Candida albicans = test: Antimicrobial activity against Candida albicans after 24 hrs by agar dilution method; format: functional
Pseudomonas aeruginosa = test: Antimicrobial activity against Pseudomonas aeruginosa after 24 hrs by agar dilution method; format: functional
Klebsiella aerogenes = test: Antimicrobial activity against Aerobacter aerogenes after 24 hrs by agar dilution method; format: functional
Escherichia coli = test: Antimicrobial activity against Escherichia coli after 24 hrs by agar dilution method; format: functional
KB = test: Cytotoxicity against human KB cells after 72 hrs by MTT assay; format: functional, cell-based
Outline: (§1)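 MTT read-out on HL-60, K562 and KB; activity expressed as IC50 in μM.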

A549 = test: Cytotoxicity against human A549 cells after 24 hrs by SRB assay; format: functional, cell-based; conditions: A549, 24 h
K562 = test: Cytotoxicity against human K562 cells after 72 hrs by MTT assay; format: functional, cell-based; conditions: K562, 72 h; outline: as §1
HL-60 = test: Cytotoxicity against human HL60 cells after 72 hrs by MTT assay; format: functional, cell-based; conditions: HL-60, 72 h; outline: as §1

Q: What does the source list for `O=C(O)c1cn(C2CC2)c2cc(N3CCNCC3)c(F)cc2c1=O` [CIPROFLOXACIN LACTATE]?
A: MIC (Candida albicans): 1.2 µM; MIC (Pseudomonas aeruginosa): 3.8 µM; MIC (Klebsiella aerogenes): 0.94 µM

Q: Which results are given for `CC(=O)N1CCN(c2ccc(OCC3COC(Cn4ccnc4)(c4ccc(Cl)cc4Cl)O3)cc2)CC1` (centres undefined) [KETOCONAZOLE]?
A: MIC (Candida albicans): 1.2 µM (≈ 0.638 µg/mL); MIC (Pseudomonas aeruginosa): 3.8 µM (≈ 2.02 µg/mL); MIC (Escherichia coli): 1.9 µM (≈ 1.01 µg/mL); MIC (Klebsiella aerogenes): 0.94 µM (≈ 0.5 µg/mL)

Q: How did the IC50 (KB) turn out when `COc1cc(/C=N/O)nc(-c2ccccn2)c1` [CAERULOMYCIN A] was run?
A: > 50000 nM

Q: And the MIC (Candida albicans)?
A: 21.8 µM (≈ 5 µg/mL)

Q: And the MIC (Pseudomonas aeruginosa)?
A: 21.8 µM (≈ 5 µg/mL)

Q: And the IC50 (A549)?
A: 260 nM

Q: What about the MIC (Escherichia coli) of the same compound?
A: 10.9 µM (≈ 2.5 µg/mL)

Q: And the IC50 (K562)?
A: > 50000 nM

Q: And the IC50 (HL-60)?
A: 710 nM
